Assay results from ChEMBL document CHEMBL1268908, “Design, synthesis, radiolabeling, and in vivo evaluation of carbon-11 labeled N-[2-[4-(3-cyanopyridin-2-yl)piperazin-1-yl]ethyl]-3-methoxybenzamide, a potential positron emission tomography tracer for the dopamine D(4) receptors” (J Med Chem, 2010).

Legend:
Format in all cases: ADME, organism-based, Macaca mulatta
[1] = tested on: Striatum; test: Biodistribution in rhesus monkey striatum at 150.3 MBq, iv after 23 mins; conditions: in vivo
[2] = Biodistribution in rhesus monkey retina at 150.3 MBq, iv after 33 mins; conditions: in vivo, 0.55 h
[3] = Biodistribution in rhesus monkey cerebellum at 150.3 MBq, iv after 31 mins; conditions: in vivo
How it was run: (§1)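 Male rhesus monkey under ketamine (10 mg/kg im) with head fixation. After a 20 min 68Ge-68Ga transmission scan, the [11C]-labelled tracer in saline (pH 7.4) was injected iv, at 2.9 TBq/μmol specific radioactivity at injection. A dynamic 3D PET scan followed over 90 min (6×0.5, 7×1, 20×2, 8×5 min frames). Regions were defined on T1-weighted 1.5 T MRI, and uptake is given as %ID/mL.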

[4] = tested on: Hippocampus; test: Biodistribution in rhesus monkey hippocampus at 150.3 MBq, iv after 5.5 mins; conditions: in vivo
How it was run: (§2)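 Male rhesus monkey under ketamine 10 mg/kg im, head fixed; 20 min 68Ge-68Ga transmission scan, then 90 min dynamic 3D PET (6×0.5, 7×1, 20×2, 8×5 min frames) after iv [11C]-labelled tracer in saline, specific radioactivity about 2.9 TBq/μmol at injection. Regions defined on T1-weighted MRI; uptake expressed as % injected dose per mL.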

[5] = tested on: Hippocampus; test: Biodistribution in rhesus monkey hippocampus at 150.3 MBq, iv after 0.75 mins; conditions: in vivo, 45 s
How it was run: (§3)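 Single male rhesus monkey anesthetized with ketamine 10 mg/kg im, head fixed. Attenuation correction by 20 min 68Ge-68Ga transmission scan. [11C]-tracer in saline (pH 7.4) given iv, specific radioactivity 2.9 TBq/μmol at injection. Dynamic 3D PET emission scan over 90 min in frames of 0.5 to 5 min. MRI T1 images used to define VOIs. Uptake expressed as […].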

[6] = tested on: Striatum; test: Biodistribution in rhesus monkey striatum at 150.3 MBq, iv after 87.5 mins; conditions: in vivo
[7] = tested on: Hippocampus; test: Biodistribution in rhesus monkey hippocampus at 150.3 MBq, iv after 3.5 mins; conditions: in vivo; how it was run: as §2
[8] = tested on: Hippocampus; test: Biodistribution in rhesus monkey hippocampus at 150.3 MBq, iv after 0.25 mins; conditions: in vivo, 15 s; how it was run: as §3
[9] = Biodistribution in rhesus monkey retina at 150.3 MBq, iv after 77.5 mins; conditions: in vivo
[10] = tested on: Striatum; test: Biodistribution in rhesus monkey striatum at 150.3 MBq, iv after 82.5 mins; conditions: in vivo, 1.375 h
[11] = Biodistribution in rhesus monkey entorhinal cortex at 150.3 MBq, iv after 35 mins; conditions: in vivo; how it was run: as §3
[12] = Biodistribution in rhesus monkey occipital lobe at 150.3 MBq, iv after 1.25 mins; conditions: in vivo, 75 s; how it was run: as §2
[13] = Biodistribution in rhesus monkey retina at 150.3 MBq, iv after 6.5 mins; conditions: in vivo
[14] = Biodistribution in rhesus monkey cerebellum at 150.3 MBq, iv after 11 mins; conditions: in vivo; how it was run: as §1
[15] = tested on: Hippocampus; test: Biodistribution in rhesus monkey hippocampus at 150.3 MBq, iv after 52.5 mins; conditions: in vivo, 0.875 h; how it was run: as §2
[16] = Biodistribution in rhesus monkey cerebellum at 150.3 MBq, iv after 0.25 mins; conditions: in vivo, 15 s; how it was run: as §1
[17] = tested on: Striatum; test: Biodistribution in rhesus monkey striatum at 150.3 MBq, iv after 52.5 mins; conditions: in vivo, 0.875 h
[18] = Biodistribution in rhesus monkey cingulate cortex at 150.3 MBq, iv after 23 mins; conditions: in vivo; how it was run: as §1
[19] = Biodistribution in rhesus monkey retina at 150.3 MBq, iv after 72.5 mins; conditions: in vivo
[20] = Biodistribution in rhesus monkey occipital lobe at 150.3 MBq, iv after 82.5 mins; conditions: in vivo, 1.375 h
[21] = Biodistribution in rhesus monkey cingulate cortex at 150.3 MBq, iv after 41 mins; conditions: in vivo; how it was run: as §1
[22] = tested on: Striatum; test: Biodistribution in rhesus monkey striatum at 150.3 MBq, iv after 62.5 mins; conditions: in vivo
[23] = tested on: Hippocampus; test: Biodistribution in rhesus monkey hippocampus at 150.3 MBq, iv after 7.5 mins; conditions: in vivo, 0.125 h; how it was run: as §2
[24] = tested on: Striatum; test: Biodistribution in rhesus monkey striatum at 150.3 MBq, iv after 1.25 mins; conditions: in vivo, 75 s
[25] = Biodistribution in rhesus monkey cingulate cortex at 150.3 MBq, iv after 8.5 mins; conditions: in vivo; how it was run: as §3
[26] = Biodistribution in rhesus monkey cerebellum at 150.3 MBq, iv after 5.5 mins; conditions: in vivo; how it was run: as §1
[27] = tested on: Striatum; test: Biodistribution in rhesus monkey striatum at 150.3 MBq, iv after 4.5 mins; conditions: in vivo, 0.075 h
[28] = tested on: Hippocampus; test: Biodistribution in rhesus monkey hippocampus at 150.3 MBq, iv after 41 mins; conditions: in vivo; how it was run: as §2
[29] = Biodistribution in rhesus monkey occipital lobe at 150.3 MBq, iv after 23 mins; conditions: in vivo; how it was run: as §2
[30] = Biodistribution in rhesus monkey cerebellum at 150.3 MBq, iv after 29 mins; conditions: in vivo; how it was run: as §1
[31] = tested on: Hippocampus; test: Biodistribution in rhesus monkey hippocampus at 150.3 MBq, iv after 45 mins; conditions: in vivo, 0.75 h; how it was run: as §2
[32] = tested on: Striatum; test: Biodistribution in rhesus monkey striatum at 150.3 MBq, iv after 13 mins; conditions: in vivo
[33] = Biodistribution in rhesus monkey retina at 150.3 MBq, iv after 41 mins; conditions: in vivo
[34] = tested on: Striatum; test: Biodistribution in rhesus monkey striatum at 150.3 MBq, iv after 41 mins; conditions: in vivo
[35] = Biodistribution in rhesus monkey retina at 150.3 MBq, iv after 7.5 mins; conditions: in vivo, 0.125 h
[36] = tested on: Hippocampus; test: Biodistribution in rhesus monkey hippocampus at 150.3 MBq, iv after 31 mins; conditions: in vivo; how it was run: as §2
[37] = tested on: Hippocampus; test: Biodistribution in rhesus monkey hippocampus at 150.3 MBq, iv after 21 mins; conditions: in vivo, 0.35 h; how it was run: as §3
[38] = Biodistribution in rhesus monkey cerebellum at 150.3 MBq, iv after 39 mins; conditions: in vivo, 0.65 h; how it was run: as §1
[39] = Biodistribution in rhesus monkey occipital lobe at 150.3 MBq, iv after 11 mins; conditions: in vivo; how it was run: as §2
[40] = Biodistribution in rhesus monkey cerebellum at 150.3 MBq, iv after 2.75 mins; conditions: in vivo, 165 s; how it was run: as §1
[41] = Biodistribution in rhesus monkey occipital lobe at 150.3 MBq, iv after 27 mins; conditions: in vivo, 0.45 h; how it was run: as §2
[42] = tested on: Hippocampus; test: Biodistribution in rhesus monkey hippocampus at 150.3 MBq, iv after 9.5 mins; conditions: in vivo; how it was run: as §2
[43] = Biodistribution in rhesus monkey occipital lobe at 150.3 MBq, iv after 39 mins; conditions: in vivo, 0.65 h; how it was run: as §2
[44] = Biodistribution in rhesus monkey cingulate cortex at 150.3 MBq, iv after 1.25 mins; conditions: in vivo, 75 s; how it was run: as §1
[45] = tested on: Striatum; test: Biodistribution in rhesus monkey striatum at 150.3 MBq, iv after 2.25 mins; conditions: in vivo, 135 s
[46] = Biodistribution in rhesus monkey cingulate cortex at 150.3 MBq, iv after 82.5 mins; conditions: in vivo, 1.375 h; how it was run: as §3
[47] = Biodistribution in rhesus monkey cerebellum at 150.3 MBq, iv after 13 mins; conditions: in vivo; how it was run: as §1
[48] = tested on: Hippocampus; test: Biodistribution in rhesus monkey hippocampus at 150.3 MBq, iv after 19 mins; conditions: in vivo; how it was run: as §3

Drug uptake [1]: 18.52 kBq/ml
Drug uptake [2]: 57.47 kBq/ml
Drug uptake [3]: 13.26 kBq/ml
Drug uptake [4]: 39.36 kBq/ml
Drug uptake [5]: 57.7053 kBq/ml
Drug uptake [6]: 8.125 kBq/ml
Drug uptake [7]: 43.93 kBq/ml
Drug uptake [8]: 39.52 kBq/ml
Drug uptake [9]: 50.63 kBq/ml
Drug uptake [10]: 8.324 kBq/ml
Drug uptake [11]: 11.33 kBq/ml
Drug uptake [12]: 55.16 kBq/ml
Drug uptake [13]: 44.54 kBq/ml
Drug uptake [14]: 24.15 kBq/ml
Drug uptake [15]: 9.565 kBq/ml
Drug uptake [16]: 40.52 kBq/ml
Drug uptake [17]: 10.06 kBq/ml
Drug uptake [18]: 17.4 kBq/ml
Drug uptake [19]: 51.43 kBq/ml
Drug uptake [20]: 8.356 kBq/ml
Drug uptake [21]: 10.93 kBq/ml
Drug uptake [22]: 9.547 kBq/ml
Drug uptake [23]: 34.09 kBq/ml
Drug uptake [24]: 60.2 kBq/ml
Drug uptake [25]: 30.4104 kBq/ml
Drug uptake [26]: 33.43 kBq/ml
Drug uptake [27]: 42.26 kBq/ml
Drug uptake [28]: 11.5929 kBq/ml
Drug uptake [29]: 15.16 kBq/ml
Drug uptake [30]: 14.54 kBq/ml
Drug uptake [31]: 10.64 kBq/ml
Drug uptake [32]: 24.68 kBq/ml
Drug uptake [33]: 57.19 kBq/ml
Drug uptake [34]: 11.2 kBq/ml
Drug uptake [35]: 43.92 kBq/ml
Drug uptake [36]: 14.91 kBq/ml
Drug uptake [37]: 17.71 kBq/ml
Drug uptake [38]: 10.98 kBq/ml
Drug uptake [39]: 21.64 kBq/ml
Drug uptake [40]: 41.81 kBq/ml
Drug uptake [41]: 14.42 kBq/ml
Drug uptake [42]: 30.28 kBq/ml
Drug uptake [43]: 9.974 kBq/ml
Drug uptake [44]: 60.79 kBq/ml
Drug uptake [45]: 51.53 kBq/ml
Drug uptake [46]: 9.311 kBq/ml
Drug uptake [47]: 21.2714 kBq/ml
Drug uptake [48]: 18.77 kBq/ml
Compound: [11CH3]Oc1cccc(C(=O)NCCN2CCN(c3ncccc3C#N)CC2)c1
